Screening data deposited in PubChem BioAssay by Broad Institute.
Rtt109 Vps75: inhibitors of C. albicans Rtt109/Vps75 HAT, primary screen, biochemical, ThioGlo CoA-SH fluorescence, plate reader; Histone acetyltransferase RTT109 (Candida albicans (strain SC5314 / ATCC MYA-2876)), …; purified Rtt109/Vps75, 4 h; inhibition, % at 34.9 µM; hit rate 0.16% among 330,000; AID 540336, 2011;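 active means inhibition of at least 50% in every replicate; inconclusive means best replicate reaches 50% inhibition but some replicates fall short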
Target sequence (Q5AAJ8 whole entry, looked up): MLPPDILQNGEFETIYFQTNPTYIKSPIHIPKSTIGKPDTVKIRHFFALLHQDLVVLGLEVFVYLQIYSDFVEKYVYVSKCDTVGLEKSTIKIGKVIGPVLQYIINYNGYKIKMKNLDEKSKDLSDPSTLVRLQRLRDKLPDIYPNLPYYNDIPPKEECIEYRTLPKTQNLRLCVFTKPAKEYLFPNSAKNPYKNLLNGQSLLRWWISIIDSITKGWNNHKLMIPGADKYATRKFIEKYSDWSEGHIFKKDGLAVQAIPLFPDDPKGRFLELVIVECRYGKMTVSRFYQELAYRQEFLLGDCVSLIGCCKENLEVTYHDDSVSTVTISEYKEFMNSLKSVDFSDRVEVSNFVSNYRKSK
Cneo AK release: Cryptococcus neoformans cell lysis inducers, primary screen, AK release luminescence, single concentration | hit rate 0.2% among 360,000 | C. neoformans lysis, adenylate kinase release luminescence, 4 h; normalised: neutral wells 0, clomiphene wells 100 | lysis activity, % at 15 µM;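 active means mean lysis activity across replicates of at least 80%, whatever share of replicates individually reach that level; inactive means mean lysis activity below 80%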
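read-out = cell lysis signal | test system = log-phase Cryptococcus neoformans yeast cells | input = cells at 5 × 10^6 per mL | medium = fresh YPD growth medium | signal = luminescent adenylate kinase detection reagent | timing = 4 h at 37 °C static, read 1 h later | dosing = single dose | controls = Clomiphene as positive lysis control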
GSIS activator: GLuc luminescence reporter in INS-1E cells, primary screen for activators of glucose-dependent secretion of insulin. INS-1E GLuc reporter insulin secretion, 2-3 h. activation, % at 16.6 µM. hit rate 0.61% among 370,000;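 active means lowest replicate activation of at least 40%, so every replicate reaches that level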
miR-122 sensor: miR-122 Renilla sensor signal increase in Huh7, primary screen, miR-122 inhibitor project, cell-based, single point, plate reader | Huh7 miR-122 Renilla luciferase sensor, 48 h; neutral wells = 0, positive control = 100 | activation (reporter increase), % at 12.5 µM | hit rate 0.3% among 340,000;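 active means mean replicate activation score at least 90 and every replicate individually at or above 90; inconclusive means only one of the two criteria met; inactive means neither criterion met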;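 further: higher luciferase means less miR-122 activity so hits act as miR-122 inhibitors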
dFosB act: activators of delta FosB homodimer, primary screen, biochemical, fluorescence polarization, TAMRA-CDK5 oligo, single point. purified delta FosB; percent of positive-control signal above neutral wells. activation, % at 25 µM. hit rate 0.99% among 340,000;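 active means mean activation above about 17%, with every replicate also reaching it, limit read from the data, passing the limit was not always enough; inconclusive means only one of the two conditions met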
HIV Env fusion: inhibitors of HIV-1 Env-driven cell-cell fusion, primary screen, HeLa-JRFL effector, CEM21 target cells, luciferase; hit rate 1.1% among 360,000; inhibition, % at 12.3 µM; AID 651610, 2012;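 active means mean replicate inhibition score of at least 50 and every replicate individually at or above 50; inconclusive means only one of the two criteria met; inactive means mean below 50 and not all replicates reaching 50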
Numbers stand for hits; n = inactive; u = inconclusive; x = no result given; ! = not confirmed by another sample; [ ] = another dose, or the depositor's remark. Hits are enriched below; roughly 2.4% of the tested compounds scored in any of these assays.

SMILES | Rtt109 Vps75 | Cneo AK release | GSIS activator | miR-122 sensor | dFosB act | HIV Env fusion
Cc1ccc(/C=C2\SC(=O)N(CCC(=O)N3CCN(C)CC3)C2=O)cc1 | n | n | 50 | x | n | n
COc1ccc(-c2ccccc2[C@H]2[C@@H]3C=CC[C@@H](C)[C@@H]3C(=O)N2Cc2ccccc2)cc1 | n | n | n | n | n | 126
O=C(CN1CCN(c2nc(-c3ccc(Cl)cc3)cs2)CC1)NCc1ccco1 | n | n | n | n | n | 60.3
CCCNC(=O)N1[C@@H]2CN(C(=O)c3ccccc3)c3ccccc3[C@@H]2[C@@H]1CO | x | n | n | n | x | x
O=c1c2ccccc2nnn1CSc1nc2cc(Cl)ccc2c(=O)n1Cc1ccco1 | x | x | x | x | x | n
CC(C)(C)c1ccc(C(=O)Nc2ccc(Cl)cc2)cc1 | n | x | n | x | n | x
Cn1c(CN2CCCCC2)nc2cc(NC(=O)c3cccc(Br)c3)ccc21 | n | n | x | n | n | 67
CCS(=O)(=O)N1C[C@@H](C)[C@H](OC)CN(C)C(=O)c2ccc(NC(=O)Nc3ccccc3Cl)cc2OC[C@H]1C | x | x | n | x | x | x
Cc1nn(-c2cc(N3CCCCCC3)ccc2[N+](=O)[O-])c(=O)c2ccccc12 | n | n | x | n | n | n
CC(C)(C)n1nnnc1C(c1cccnc1)N(Cc1ccccc1)Cc1cccs1 (stereo not given) | n | n | x | n | n | 57
Fc1ccc(C(c2nnnn2CCc2ccccc2)N2CCCc3ccccc32)cc1 (stereo not given) | n | n | x | n | n | 90
COc1ccc2c3c([nH]c2c1)[C@H](CO)N(C(=O)CN(C)C)CC31CN(Cc2ccccc2Cl)C1 | x | x | n | x | x | x
CO[C@H]1CN(C)C(=O)c2cc(NC(=O)C3CC3)ccc2OC[C@@H](C)N(Cc2cncnc2)C[C@H]1C | x | 83.6 | n | x | x | n
COc1ccccc1-c1ccc2c(c1)[C@H]1[C@H](CCN1S(=O)(=O)c1ccccc1F)[C@H](CO)N2 | x | n | n | n | x | x
CO[C@@H]1CN(C)C(=O)c2cc(NC(=O)C3CCOCC3)ccc2OC[C@H](C)NC[C@H]1C | x | n | n | n | x | n
CCCn1c2ccccc2c2cn[nH]c(=O)c21 | n | n | 47 | n | n | n
CNC[C@H]1Oc2ccc(NC(=O)Cc3cn(C)c4ccccc34)cc2CC(=O)N([C@@H](C)CO)C[C@H]1C | n | 82.7! | n | n | n | n
Cc1cccc(-c2ccc([C@H]3[C@H](CO)N4C(=O)CN(C(=O)Cc5ccccn5)C[C@@H]34)cc2)c1 | x | x | n | x | x | x
Cc1cc(C(=O)CN2C(=O)c3ccccc3S2(=O)=O)c(C)n1C(C)C | n | n | n | x | n | 91.3
COc1ccc2[nH]c3c(NCCCN4CCCC4=O)ncnc3c2c1 | n | n | 48 | n | n | n
Cc1ccc2nc(N(CCCN(C)C)C(=O)c3ccc4c(c3)CCCC4)sc2c1 | 63.2 | n | n | n | n | n
COc1ccc(N2C(=O)N3[C@H](c4cccc(C)c4)[C@@H]4C(=O)N(Cc5ccccc5)C(=O)[C@@H]4[C@]3(Cc3ccccc3)C2=O)cc1 | x | x | n | x | x | 86
CN(C)c1nc2c(c(=O)[nH]c(=O)n2C)n1CCOc1ccccc1 | n | n | n | n | n | n
COc1ccc(/C=C2\SC(=S)N(CCC(=O)Nc3cccc(O)c3)C2=O)cc1 | n | n | x | n | 24.7 | n
COc1ccc(C2=NNC(=Nc3cc(S(=O)(=O)N(C)C)ccc3C)SC2)c(OC)c1 | n | n | n | n | n | 67
SMILES | Rtt109 Vps75 | Cneo AK release | GSIS activator | miR-122 sensor | dFosB act | HIV Env fusion
CC=Cc1ccc2n(c1=O)C[C@@H]1[C@@H](CO)[C@H](C(=O)NCCC)[C@H]2N1C(=O)C1CCCC1 (mixture of isomers) | x | n | n | n | x | x
C[C@H](CO)N1C[C@H](C)[C@H](CN(C)S(=O)(=O)c2ccc(F)cc2)Oc2ccc(NS(=O)(=O)c3ccc(Cl)cc3)cc2CC1=O | x | n | n | n | x | 58.8[16.7 µM]
C[C@H]1CN([C@@H](C)CO)C(=O)c2c(c3ccccc3n2C)-c2ccccc2CO[C@@H]1CN(C)C(=O)c1ccncc1 | x | n | n | x | x | n
O=C(NCCN1CCCC1)[C@H]1[C@H](CO)[C@H]2Cn3c(cccc3=O)[C@@H]1N2C(=O)NC1CCCC1 | x | x | n | x | x | x
COc1ccc(NC(=O)CSc2nc(N)c(C#N)cc2C#N)cc1 | n | x | n | x | n | x
COc1ccc(CC(=O)Nc2ccc(C(=O)NCC(C)C)cc2)cc1 | n | n | n | n | 28 | n
CCCn1c(SCC(=O)N2CCCC2=O)nc2ccccc2c1=O | n | n | 46.0 | n | n | n
CC(=O)c1c(C)[nH]c(C(=O)OCc2ccc(F)cc2Cl)c1C | n | n | n | n | n | n
CCCOc1ccc2ccccc2c1/C=N/n1cnnc1 | n | n | n | n | n | 91
O=C(Nc1cc(F)ccc1F)N1CC(=O)N2[C@H](C1)[C@@H](c1ccc(/C=C/c3ccccc3)cc1)[C@@H]2CO | x | x | n | x | x | x
C[C@@H]1CN([C@@H](C)CO)S(=O)(=O)c2ccc(/C=C/c3ccccc3)cc2O[C@H]1CN(C)C(=O)c1ccccc1 | x | n | n | n | x | n
CCNC(=S)NNC(=O)C1CCCCC1 | n | n | x | 140.5 | n | n
O=C(CNC(=O)c1ccccc1Br)N/N=C/c1ccccc1O | n | x | n | x | n | n
COc1ccc(S(=O)(=O)N[C@H]2C=C[C@@H](CC(=O)N3CCC(Cc4ccccc4)CC3)O[C@H]2CO)cc1 | x | n | n | x | x | u
CCCN(CCC)C(=O)c1ccc2c(=O)n(Cc3ccco3)c(=S)[nH]c2c1 | n | x | n | x | n | n
CC=Cc1ccc2n(c1=O)C[C@@H]1[C@@H](CO)[C@H](C(=O)NCc3ccc4c(c3)OCO4)[C@H]2N1C(=O)C1CC1 (mixture of isomers) | x | 101 | n | n | x | x
Cc1csc2nc(SCC(=O)Nc3ccccc3F)[nH]c(=O)c12 | n | n | n | n | 23.6 | n
C/C=C/c1ccc([C@H]2[C@@H](CO)N(C(=O)C3CC3)C23CN(S(=O)(=O)CC)C3)cc1 | x | x | n | x | x | n
O=C(NC1CCCC1)C(c1ccsc1)N(C(=O)Cc1cccs1)c1ccc(F)cc1 (stereo not given) | x | n | x | x | n | x
CNC[C@@H]1OCCCC[C@@H](C)Oc2ccc(NC(=O)NC(C)C)cc2C(=O)N([C@@H](C)CO)C[C@H]1C | x | 87.8 | n | n | x | n
COc1ccccc1C1CC(c2ccccc2)=NN1S(=O)(=O)c1ccccc1 (stereo not given) | n | n | n | n | n | n
C[C@@H]1CN([C@H](C)CO)S(=O)(=O)c2ccc(-c3cccc(F)c3)cc2O[C@@H]1CN(C)S(=O)(=O)c1ccccc1 | x | n | n | n | x | 107[16.7 µM]
O=[N+]([O-])c1ccc2c(c1)C(=NO)c1cc(F)ccc1-2 | n | x | n | x | n | n
Nc1nonc1-n1nnc(C(=O)N/N=C/c2c(F)cccc2Cl)c1-c1ccc2c(c1)OCO2 | n | n | n | x | n | n
